Experimental data gathered from unrelated publications.
Lines come from different studies, so protocols differ.
Target: Receptor tyrosine-protein kinase erbB-4 (ERBB4, Homo sapiens, UniProt Q15303)

Compound	assay	setting	measurement	result
Cc1ccc(C(=O)NCc2ccsc2)cc1C#Cc1cn(C(C)C)c2ncnc(N)c12	enzyme activity, inhibitor	1 µM	activity vs control	52%
O=C(NCc1ncc(C(F)(F)F)cc1Cl)c1ccc2c(c1)C1(CCS(=O)(=O)CC1)[C@@H](C1CC1)N2S(=O)(=O)c1ccc(F)cc1	cell-free assay, competition with immobilised ligand	1 µM	remaining binding	72%
CC/C(=N\NC(=O)NCc1cccc(O)c1)c1ccc(O)c(C)c1O	enzyme activity, inhibitor	0.1 µM	inhibition	9.9%
Oc1cccc(-c2nc(N3CCOCC3)c3oc4ncccc4c3n2)c1	enzyme activity, inhibitor	10 µM	remaining activity	114%
Cc1ccc(Nc2nccc(N(C)c3ccc4c(C)n(C)nc4c3)n2)cc1S(N)(=O)=O	enzyme activity, inhibitor	0.3 µM	inhibition	-9%
N#CCCc1ccc2c(c1)-c1[nH]c3ccc([N+](=O)[O-])cc3c1CC(=O)N2	cell-free assay	0.5 µM	remaining signal	91.8%
CC(C)(O)[C@H]1CC[C@H](Nc2ccc3ncc(-c4cccc(C(F)(F)F)c4)n3n2)CC1	enzyme activity, inhibitor	1 µM	remaining activity	92.6%
CCCOc1ccc(OC)c(F)c1C(=O)c1ccc(C(=O)N[C@@H]2CNC[C@H]2NC(=O)c2ccc3[nH]ncc3c2)cc1	enzyme activity, inhibitor	10 µM	remaining activity	92%
CC(=O)c1c(NS(C)(=O)=O)c2cc(-c3ccc(Cl)cc3)c(-c3ccc(Cl)cc3Cl)nc2n(C)c1=O	cell-free assay, competition with immobilised ligand	1 µM	remaining binding	100%
COc1cc(/C=C/C(=O)CC(=O)/C=C/c2ccc(O)c(OC)c2)ccc1O	enzyme activity, inhibitor	1 µM	activity vs control	71%
O=C(NC[C@@H]1[C@H]2CN(C(=O)OCc3cc(C(F)(F)F)cc(C(F)(F)F)c3)C[C@@H]12)c1ccc2[nH]nnc2c1	cell-free assay, competition with immobilised ligand	1 µM	remaining binding	100%
COc1cc2ncnc(Nc3ccc(Oc4ccccc4)cc3C)c2cc1OC	enzyme activity, inhibitor	1 µM	inhibition	98%
C=CC(=O)Nc1cc(Nc2nccc(Nc3cc(Cl)c(F)cc3C(C)(C)O)n2)c(OC)cc1N1CC[C@@H](N(C)C)C1	enzyme activity, inhibitor	1 µM	inhibition	88%
O=C(Nc1cccnn1)N1CCC(=Cc2cccc(Oc3ccc(C(F)(F)F)cn3)c2)CC1	cell-free assay, competition with immobilised ligand	1 µM	remaining binding	100%
COc1cc(Cl)c(C(=O)N[C@@H](CN[C@H]2CC[C@@H](N)CC2)Cc2ccc(C#N)cc2)cc1-c1ccc(CN[C@H](C)c2ccc(C)cc2)o1	enzyme activity, inhibitor	1 µM	remaining activity	99%
O=C1NC(=O)c2cc(Nc3ccc(F)cc3)c(Nc3ccc(F)cc3)cc21	cell-free assay	0.5 µM	remaining signal	99.4%
CN(C)C(=O)Cn1cc(-c2nc([C@@](C)(c3ccc(-c4cnc(N)nc4)cc3)C3CC3)no2)cn1	cell-free assay, competition with immobilised ligand	1 µM	remaining binding	100%
CC(C)(C)c1nc2c(s1)c1nc(N)ncc1c1ccc(NS(=O)(=O)c3c(F)cccc3F)c(F)c12	enzyme activity, inhibitor, radiometric	1 µM	remaining activity	80%
COc1cc(Nc2cnc(C#N)c(O[C@H](C)CN(C)C)n2)ncc1-c1cnn(C)c1	enzyme activity, inhibitor, radiometric	10 µM	remaining activity	94%
